Measured values pooled from the literature.
In brackets after ≈: the same amount, converted by molar mass.

O=C(N[C@H](CO)[C@H](O)c1ccc([N+](=O)[O-])cc1)C(Cl)Cl
MIC90 (Aliivibrio fischeri; microbial growth): 3.9 µg/mL (≈ 12.1 µM)

O=C(Nc1cc(F)c(F)c(F)c1)c1ccc(F)c(S(=O)(=O)NCc2cccc(B(O)O)c2)c1
EC50 (Hepatitis B virus; viral replication, inhibitor, qPCR; HePAD38; 6 days): 920 nM

COc1ccc(-c2ccc(-c3ccc(C(=N)N)nc3)s2)cc1Cl
GI50 (SF-268; cell growth or viability, SRB): 1810 nM

CCN(CC)CCNC(=O)c1c(C)[nH]c(/C=C2\C(=O)Nc3ccc(F)cc32)c1C
GI50 (BaF3; cell growth or viability, ATP luminescence; 72 h): 1420 nM

O=C(O)CCc1cccc(Oc2ccc(-c3noc(-c4ccc(O)cc4)n3)cc2)c1
MIC (Clostridioides difficile; microbial growth, broth dilution; 48 h): 8 µg/mL (≈ 19.9 µM)

COc1ccnc(COc2ccc(NC(=O)Nc3ccc(F)cc3)cc2)c1OC
IC50 (L02; cell growth or viability, MTT; 72 h): > 100000 nM

Cc1ccc(C)n1-c1ccc(-c2nnc(-c3ccc(Br)cc3)[nH]2)cc1
MIC (Saccharomyces cerevisiae; microbial growth, broth dilution; ATCC9763): 4 µg/mL (≈ 10.2 µM)

O=C1O[C@H]([C@@H](O)CO)C(O)=C1O
inhibition (ABTS scavenging; 60 µg/mL): 49.9%

Nc1ccc(-c2nc(-c3ccc(Oc4ccccc4)cc3)no2)cc1
MIC (Clostridioides difficile; microbial growth, broth dilution; 48 h): > 50 µg/mL

Cc1ccc(N(O)N=Nc2ccc(S(=O)(=O)Nc3cc(C)on3)cc2)cc1
inhibition (ABTS scavenging; 20 µg/mL): 17.2%

Cl.NCCc1cccc(Oc2ccc(-c3noc(-c4ccc(O)cc4)n3)cc2)c1
MIC (Clostridioides difficile; microbial growth, broth dilution; 48 h): 4 µg/mL

COc1c(C)cnc(COc2ccc(NC(=O)Nc3cccc(C(F)(F)F)c3)cc2)c1C
IC50 (L02; cell growth or viability, MTT; 72 h): > 100000 nM

Cc1cccc(N(O)N=Nc2ccc(S(=O)(=O)Nc3cc(C)on3)cc2)c1
inhibition (ABTS scavenging; 300 µg/mL): 90.2%
